T cruzi growth-1 – T. cruzi intracellular proliferation inhibitors, primary screen, cell-based, beta-gal Tulahuen parasites, NIH3T3 host, luminescence. T. cruzi beta-gal in NIH3T3, GalScreen luminescence, 90 h. inhibition, % at 8.34 µM. hit rate 5.9% among 77,000;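 active = mean inhibition above about 93%, with at least 55% of replicates each passing it, limit read from the data, passing the limit was not always enough; inconclusive = only one of those two conditions holds; inactive = neither condition holds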
IDH1 mut inh – inhibitors of IDH1 R132H reductase, primary screen, biochemical, plate reader, single point. Isocitrate dehydrogenase [NADP] cytoplasmic (Homo sapiens), O75874. diaphorase/resazurin fluorescence, 60 min. inhibition, % at 10 µM. hit rate 0.18% among 70,000; in the data active = inhibition above about 34%; inconclusive = no clear call, values can overlap the other calls; inactive = below about 11%;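 note: 0% = DMSO and 100% = no enzyme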
Target sequence (O75874 whole entry R132H): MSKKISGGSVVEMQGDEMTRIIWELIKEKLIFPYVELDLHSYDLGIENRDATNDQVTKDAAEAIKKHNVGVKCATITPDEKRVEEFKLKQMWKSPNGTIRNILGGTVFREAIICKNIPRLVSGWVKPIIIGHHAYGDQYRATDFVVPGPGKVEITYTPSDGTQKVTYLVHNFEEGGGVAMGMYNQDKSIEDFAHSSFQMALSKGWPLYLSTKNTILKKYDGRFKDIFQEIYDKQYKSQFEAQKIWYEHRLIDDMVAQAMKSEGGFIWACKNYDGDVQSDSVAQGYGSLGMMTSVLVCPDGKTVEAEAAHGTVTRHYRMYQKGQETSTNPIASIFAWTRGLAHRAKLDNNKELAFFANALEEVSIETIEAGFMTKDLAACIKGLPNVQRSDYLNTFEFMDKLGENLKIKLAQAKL
GASC1 inh – inhibitors of GASC-1 (KDM4C) histone demethylase, primary screen, biochemical, single concentration HTS; GST-KDM4C 2-372, H3K9me3 peptide, LANCE TR-FRET; inhibition, % at 12.5 µM; hit rate 0.15% among 96,000;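 active = mean replicate inhibition above about 25%, with at least 55% of replicates also reaching it, limit read from the data, passing the limit was not always enough; inconclusive = only one of those two conditions met; inactive = neither condition met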
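Material: GST-tagged GASC-1 (JMJD2C) catalytic fragment, aa 2-372 / Quantity: enzyme final amount 10 nM / Medium: HEPES buffer, pH 7.5, plus ascorbate / Doses: one test concentration per compound / Incubation: 30 min reaction, 60 min detection, RT / Measured by: LANCE TR-FRET / Read-out: inhibition from TR-FRET ratio decrease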
T cruzi growth-2 – T. cruzi intracellular proliferation inhibitors, confirmation, cell-based, NIH3T3 host, beta-gal parasite, luminescence, cherry-pick | shares compounds with T cruzi growth-1 | hit rate 72% among 5,600 | T. cruzi beta-gal in NIH3T3, GalScreen luminescence, 90 h | inhibition, % at 8.35 µM;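 active = mean replicate inhibition above about 95% and at least 55% of replicates individually reaching it, limit read from the data; inconclusive = only one of the two criteria is met; inactive = neither criterion is met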
T cruzi growth-3 – inhibitors of intracellular T. cruzi replication, confirmation, NIH3T3 host cells, beta-gal parasites, cherry-pick, set 2; T. cruzi beta-gal in NIH3T3, GalScreen luminescence, 90 h; shares compounds with T cruzi growth-1; inhibition, % at 2.09 µM; hit rate 21% among 5,600;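 active = mean inhibition above about 95%, with at least 55% of replicates also reaching it, limit read from the data; inconclusive = meets just one of the two conditions; inactive = meets neither condition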;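 note: plate controls were neutral control median for no effect and positive control median for full effect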
3T3 cytotox – cytotoxicity in mouse NIH/3T3 fibroblasts, confirmation, cytotoxicity control for T. cruzi proliferation inhibitor project, cell-based, cherry-pick, single point. cytotoxicity (signal decrease), % at 8.35 µM. hit rate 14% among 5,600. NIH/3T3 viability, CellTiter-Glo ATP luminescence, 90 h. shares compounds with T cruzi growth-1. AID 651742, 2012;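 active = mean signal decrease across replicates above about 35% based on untreated-well scatter, with enough replicates individually passing, limit read from the data; inconclusive = no rule stated though some were filed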;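 note: 0% = median of neutral control wells and 100% = median of positive control wells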
NIH3T3 tox 2 – NIH/3T3 fibroblast cytotoxicity, confirmation, cytotoxicity control, cell-based, cherry-pick, single point, set 2; NIH/3T3 viability, CellTiter-Glo ATP luminescence, 90 h; inhibition, % at 24.9 µM; hit rate 56% among 5,600; shares compounds with T cruzi growth-1;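 active = mean loss of cell viability signal at or above a set limit, and enough replicates individually reaching it; inconclusive = meets only the mean limit or only the replicate share; inactive = meets neither condition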;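 note: 0% = median of neutral control wells and 100% = median of positive control wells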
Numbers without * were called inactive; ? = inconclusive; . = no result shown; ! = a repeat was not active. Many of the other results were omitted from the sample, so hits are more common in it than they were.

SMILES | T cruzi growth-1 | IDH1 mut inh | GASC1 inh | T cruzi growth-2 | T cruzi growth-3 | 3T3 cytotox | NIH3T3 tox 2
CO[C@H]1CN(C)C(=O)c2ccc(NC(=O)Nc3ccccc3)cc2OC[C@@H](C)N(CC2CC2)C[C@H]1C | -47 | 0 | 2 | . | . | . | .
O=C(C1CCC1)N1CCCCN2[C@H](CO)[C@@H](c3ccc(C#CC4CCCC4)cc3)[C@@H]2C1 | 94 | . | . | . | . | . | .
O=C(NC1CCCC1)N1CCCCN2[C@H](CO)[C@@H](c3ccc(-c4cccnc4)cc3)[C@@H]2C1 | 59 | . | -1 | . | . | . | .
C[C@@H]1CN([C@@H](C)CO)C(=O)c2cccc(NC(=O)Nc3ccc4c(c3)OCO4)c2O[C@@H]1CN(C)Cc1ccc(C(=O)Nc2ccccc2N)cc1 | 95 | 1 | -1 | . | . | . | .
C[C@@H]1CN([C@@H](C)CO)C(=O)CCCn2cc(nn2)CO[C@H]1CN(C)S(=O)(=O)c1ccc2ccccc2c1 | 125*! | . | -1 | 55 | 1 | -6 | 6
C/C=C/c1ccc2c(c1)O[C@H](CN(C)Cc1cncnc1)[C@@H](C)CN([C@@H](C)CO)S2(=O)=O | . | -1 | 8 | . | . | . | .
C[C@@H]1CN([C@@H](C)CO)S(=O)(=O)c2ccc(C#CC3CC3)cc2O[C@H]1CN(C)Cc1ccccn1 | ? | 0 | 2 | 100* | 79 | 64* | 72*
C[C@@H]1CCCCO[C@H](CN(C)S(=O)(=O)c2cn(C)cn2)[C@H](C)CN([C@H](C)CO)C(=O)c2cc(NS(C)(=O)=O)ccc2O1 | -55 | -1 | 0 | . | . | . | .
O=C(C[C@@H]1C=C[C@H](NC(=O)CN2CCOCC2)[C@H](CO)O1)NC1CCC1 | . | 0 | 1 | . | . | . | .
O=C(C[C@H]1C[C@H]2c3cc(NC(=O)CC4CC4)ccc3O[C@H]2[C@@H](CO)O1)NCc1ccccc1 | 8 | 1 | -3 | . | . | . | .
CCCN(C)C[C@@H]1Oc2cc(C#CC3CCCC3)ccc2S(=O)(=O)N([C@@H](C)CO)C[C@@H]1C | 99* | 0 | 0 | 113* | 91 | 23 | 104*
COCC(=O)N1[C@H](C(=O)Nc2ccccc2)[C@@H](CO)[C@@H]2Cn3c(ccc(-c4ccc(F)cc4)c3=O)[C@@H]21 | 10 | . | -1 | . | . | . | .
COc1ccc2nc(NC3=NC(c4ccccc4)CC(=O)N3)nc(C)c2c1 (centres undefined) | . | -1 | . | . | . | . | .
CN(C)C(=O)C[C@H]1CC[C@@H]2[C@H](COC[C@H](O)CN2C(=O)C2CCOCC2)O1 | 23 | . | 4 | . | . | . | .
CC(C)CC#Cc1ccc2c(c1)O[C@@H](CN(C)C(=O)c1cccc(F)c1)[C@H](C)CN([C@H](C)CO)S2(=O)=O | 110* | 0 | 0 | 105* | 91 | 31 | 105*
C[C@@H]1CN([C@@H](C)CO)C(=O)c2cc(NC(=O)c3ccncc3)ccc2O[C@@H](C)CCCCO[C@@H]1CN(C)C(=O)c1ccccc1 | 48 | 2 | 3 | . | . | . | .
C[C@@H]1CCCCO[C@@H](CN(C)S(=O)(=O)c2cccs2)[C@@H](C)CN([C@H](C)CO)C(=O)c2cc(NC(=O)NC3CCCCC3)ccc2O1 | 103* | -1 | -3 | 34 | 2 | 6 | 39*
COc1ccccc1-c1ccc2c(c1)O[C@@H](CN(C)S(=O)(=O)c1ccc(F)cc1)[C@@H](C)CN([C@@H](C)CO)S2(=O)=O | 103* | 0 | -1 | 109* | 90 | 50* | 45*
C[C@H](CO)N1C[C@H](C)[C@@H](CN(C)Cc2ccc(C(F)(F)F)cc2)Oc2ccc(NS(=O)(=O)c3ccc(Cl)cc3)cc2C1=O | 64 | . | 5 | . | . | . | .
C[C@@H]1CN([C@H](C)CO)C(=O)c2cc(NC(=O)C3CCCCC3)ccc2O[C@@H]1CN(C)CC1CC1 | -55 | 0 | 4 | . | . | . | .
C[C@@H]1CCCCO[C@@H](CN(C)CC2CCCCC2)[C@@H](C)CN([C@H](C)CO)C(=O)c2cc(NC(=O)Nc3ccc(C(F)(F)F)cc3)ccc2O1 | 102 | . | 0 | . | . | . | .
C[C@H](CO)N1C[C@H](C)[C@@H](CN(C)C(=O)Nc2ccccc2)Oc2c(cccc2N(C)C)C1=O | 35 | -2 | -1 | . | . | . | .
C[C@H](CO)N1C[C@H](C)[C@H](CN(C)C(=O)Nc2ccc(C(C)(C)C)cc2)OCc2cnnn2CCCC1=O | -31 | -2 | 0 | . | . | . | .
C[C@@H]1CN([C@H](C)CO)S(=O)(=O)c2ccc(C#C[C@@H](C)O)cc2O[C@H]1CN(C)Cc1ccncc1 | 104* | . | 0 | 95* | 36 | 15 | 14
C/C=C/c1ccc([C@H]2[C@@H](CO)N(c3nc(CC)cs3)[C@H]2CNC(C)C)cc1 | 98* | . | -1 | 98* | 59 | 18 | 103*
SMILES | T cruzi growth-1 | IDH1 mut inh | GASC1 inh | T cruzi growth-2 | T cruzi growth-3 | 3T3 cytotox | NIH3T3 tox 2
C[C@@H]1CN([C@@H](C)CO)C(=O)c2cccc(NC(=O)Nc3cccc4ccccc34)c2O[C@H]1CN(C)S(=O)(=O)c1ccc(Cl)cc1 | 75 | 0 | -4 | . | . | . | .
C[C@H](CO)N1C[C@H](C)[C@H](CN(C)Cc2ccc(Oc3ccccc3)cc2)OCc2ccccc2-c2ccccc2C1=O | . | . | -1 | . | . | . | .
N#C[C@@H]1[C@@H](c2ccc(-c3cncnc3)cc2)[C@H](CO)N1C(=O)C1CCOCC1 | 100* | . | 2 | 10 | 9 | -10 | 1
O=C(C[C@@H]1C[C@H]2c3cc(NC(=O)Nc4ccccc4F)ccc3O[C@H]2[C@H](CO)O1)NCc1ccccn1 | . | -1 | -2 | . | . | . | .
NCC[C@@H]1CC[C@@H](NS(=O)(=O)Cc2ccccc2)[C@@H](CO)O1 | 29 | 0 | 0 | . | . | . | .
CCCC#Cc1ccc2c(c1)O[C@H](CN(C)Cc1cncnc1)[C@H](C)CN([C@H](C)CO)S2(=O)=O | 38 | 0 | 19 | . | . | . | .
O=C(C[C@@H]1CC[C@@H](NS(=O)(=O)c2cccc(F)c2)[C@H](CO)O1)N1CCCCC1 | 2 | 0 | 0 | . | . | . | .
N#C[C@@H]1[C@H](c2ccc(-c3cncnc3)cc2)[C@@H](CO)N1C(=O)Cc1ccccc1 | 88 | . | 5 | . | . | . | .
C[C@H](O)C#Cc1ccc2c(c1)O[C@@H](CN(C)C(=O)Nc1ccccc1)[C@@H](C)CN([C@H](C)CO)S2(=O)=O | 64 | . | . | . | . | . | .
COc1ccccc1-c1ccc2c(c1)O[C@@H](CN(C)C(=O)c1ccccc1)[C@H](C)CN([C@@H](C)CO)S2(=O)=O | 17 | 0 | 0 | . | . | . | .
O=S(=O)(c1ccc(F)cc1)N1CCCCN2[C@H](CO)[C@@H](c3ccc(-c4ccccc4)cc3)[C@@H]2C1 | 64 | . | -1 | . | . | . | .
Cc1ccc(S(=O)(=O)N(C)C[C@H]2Oc3cc(C#CC4CCCC4)ccc3S(=O)(=O)N([C@@H](C)CO)C[C@@H]2C)cc1 | 121* | 0 | -1 | 97* | 109* | 30 | 44*
